ChEMBL document CHEMBL4402547, “Synthesis and Pharmacological Characterization of Conformationally Restricted Retigabine Analogues as Novel Neuronal Kv7 Channel Activators” (J Med Chem, 2020)
Activity calls are given as the source filed them. No cut-off for these calls is given here.

Tests used:
[1] = Hydrophobicity of compound assessed as self aggregating property by measuring decrease in ratio between fluorescence intensity peaks at 372 nm to 383 nm at 0.7 to 100 uM by pyrene based fluorescence spectroscopic method; format: physicochemical
Summary of the method: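 DMSO stocks diluted in 0.9% NaCl to 0.7–100 μM, residual DMSO <0.1%. Pyrene used as probe, excited at 334 nm; emission recorded 200–700 nm, ten scans summed, at 25°C. Ratio of peak I (372 nm) to peak III (383 nm) intensity plotted against concentration.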

[2] = biological target: CYP450 (phase 1 metabolism) (Homo sapiens, UniProt P04798+P05177+P05181+P08684+P10632+P10635+P11509+P11712+P13584+P20813+P20815+P20853+P24462+P24903+P33260+P33261+P51589+P78329+P98187+Q02928+Q08477+Q16678+Q16696+Q5TCH4+Q6VVX0+Q7Z449+Q8TAV3+Q96SQ9+Q9HB55); assay: Drug metabolism in human liver S9 fractions assessed as CYP450-mediated phase 1 metabolism at 1 mM preincubated for 5 mins followed by NADPH addition and measured after 60 mins by RP-UHPLC-DAD analysis relative to control; format: ADME, subcellular; conditions: read-out: Drug metabolism
Summary of the method: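 Drug (1 mM stock, 2 μL) incubated with pooled human liver S9 fraction in 100 mM phosphate buffer pH 7.4. After 5 min preincubation, NADPH added and mixture kept 60 min at 37°C. Stopped with ice-cold methanol, centrifuged, supernatant analysed by RP-UHPLC-DAD. % turnover = 100 − (60 min/0 min concentration × 100). Controls: no-NADPH, and testosterone, 7-hydroxycoumarin, p-aminobenzoic acid.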

[3] = biological target: T1, Potassium voltage-gated channel subfamily KQT member 2 (Homo sapiens, UniProt O43526); assay: Activation of human Kv7.2 expressed in CHO cells assessed as delta V at 10 uM by whole cell patch clamp electrophysiology assay; format: cell-based
T1 sequence (O43526 whole entry): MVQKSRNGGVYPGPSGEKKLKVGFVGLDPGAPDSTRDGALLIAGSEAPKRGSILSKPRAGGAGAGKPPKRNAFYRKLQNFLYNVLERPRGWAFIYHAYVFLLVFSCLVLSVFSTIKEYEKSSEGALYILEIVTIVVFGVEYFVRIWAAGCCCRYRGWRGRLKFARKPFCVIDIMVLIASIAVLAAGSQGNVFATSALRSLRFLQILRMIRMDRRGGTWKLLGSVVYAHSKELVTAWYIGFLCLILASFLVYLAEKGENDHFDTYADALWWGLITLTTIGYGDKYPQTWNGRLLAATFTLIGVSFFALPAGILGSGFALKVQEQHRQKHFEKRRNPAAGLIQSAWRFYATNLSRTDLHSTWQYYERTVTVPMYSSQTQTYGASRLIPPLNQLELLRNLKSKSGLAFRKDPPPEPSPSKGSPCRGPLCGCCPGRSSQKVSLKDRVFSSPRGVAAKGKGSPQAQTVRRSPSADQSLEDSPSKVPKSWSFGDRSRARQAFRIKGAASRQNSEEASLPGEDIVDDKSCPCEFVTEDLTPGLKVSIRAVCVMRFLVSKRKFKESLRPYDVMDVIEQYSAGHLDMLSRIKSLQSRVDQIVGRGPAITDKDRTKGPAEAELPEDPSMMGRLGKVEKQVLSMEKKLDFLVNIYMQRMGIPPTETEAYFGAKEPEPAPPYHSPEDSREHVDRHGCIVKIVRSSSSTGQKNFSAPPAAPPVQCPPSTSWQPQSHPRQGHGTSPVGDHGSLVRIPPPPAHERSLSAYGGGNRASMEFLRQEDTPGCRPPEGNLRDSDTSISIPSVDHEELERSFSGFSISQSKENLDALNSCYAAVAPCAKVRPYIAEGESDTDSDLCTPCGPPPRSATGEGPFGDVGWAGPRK
Summary of the method: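 Human Kv7.2 transiently expressed in CHO cells; whole-cell recordings at room temperature (20–22°C), pH 7.4 extracellular solution. 3-s ramps from −80 to +20 mV with 0.01–10 μM drug. ΔV taken as shift of the potential where current reaches 20% of peak, drug vs control, plotted against log concentration. Four-parameter logistic fit gives EC50; mean ± SD of ≥3 experiments.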

[4] = Photostability of compound in pH 7.4 buffer assessed as compound degradation at 100 ug/ml incubated for 6 hrs under natural solar light-irradiation by HPLC analysis relative to control
Summary of the method: (§1)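 DMSO solutions diluted in pH 7.4 buffer, held in 1 cm quartz cells and exposed to natural daylight. Light-shielded controls kept at 37°C in foil. Aliquots drawn at set intervals and parent compound loss measured by UHPLC: C18 column, 0.1% TFA water/acetonitrile gradient, 45°C, detection at 254 nm.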

[5] = Photostability of compound in pH 7.4 buffer assessed as compound degradation at 100 ug/ml incubated for 4 hrs under natural solar light-irradiation by HPLC analysis relative to control; summary of the method: as §1
[6] = biological target: T2, Potassium voltage-gated channel subfamily KQT member 3 (Homo sapiens) (UniProt O43525); assay: Activation of human Kv7.3 expressed in CHO cells assessed as delta V at 30 uM by whole cell patch clamp electrophysiology assay; format: cell-based
T2 sequence (whole entry): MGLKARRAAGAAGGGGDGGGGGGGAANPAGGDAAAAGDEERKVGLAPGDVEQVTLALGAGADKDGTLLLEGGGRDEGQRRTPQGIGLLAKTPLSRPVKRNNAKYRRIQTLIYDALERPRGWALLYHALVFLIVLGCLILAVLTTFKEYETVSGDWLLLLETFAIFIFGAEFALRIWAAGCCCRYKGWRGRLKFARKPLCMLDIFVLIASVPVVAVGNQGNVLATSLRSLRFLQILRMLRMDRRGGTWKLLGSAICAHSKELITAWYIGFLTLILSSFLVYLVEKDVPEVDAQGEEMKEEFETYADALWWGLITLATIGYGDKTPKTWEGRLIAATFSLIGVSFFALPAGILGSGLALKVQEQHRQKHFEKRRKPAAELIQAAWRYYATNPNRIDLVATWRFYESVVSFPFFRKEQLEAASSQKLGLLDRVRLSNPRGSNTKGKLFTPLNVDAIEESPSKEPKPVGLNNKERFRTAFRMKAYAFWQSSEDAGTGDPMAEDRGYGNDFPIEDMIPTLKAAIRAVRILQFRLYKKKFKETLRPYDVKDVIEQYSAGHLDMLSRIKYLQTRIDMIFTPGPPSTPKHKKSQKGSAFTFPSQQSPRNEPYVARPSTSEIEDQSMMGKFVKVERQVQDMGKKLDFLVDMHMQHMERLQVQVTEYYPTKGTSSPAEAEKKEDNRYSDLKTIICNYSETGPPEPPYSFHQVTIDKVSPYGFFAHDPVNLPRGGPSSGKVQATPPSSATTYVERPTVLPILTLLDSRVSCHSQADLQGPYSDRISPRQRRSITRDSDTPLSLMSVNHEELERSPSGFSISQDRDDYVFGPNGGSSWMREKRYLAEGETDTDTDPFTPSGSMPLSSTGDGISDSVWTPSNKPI

[7] = Photostability of compound in pH 7.4 buffer assessed as compound degradation at 100 ug/ml incubated for 2 hrs under natural solar light-irradiation by HPLC analysis relative to control; summary of the method: as §1
[8] = biological target: T1, Potassium voltage-gated channel subfamily KQT member 2; assay: Activation of human Kv7.2 expressed in CHO cells assessed as increase in current amplitude at 10 uM measured at holding potential of 0 mV by whole cell patch clamp electrophysiology assay relative to control; format: cell-based
Summary of the method: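 Transiently transfected CHO cells expressing human Kv7.2, whole-cell patch clamp at 20–22°C in HEPES-buffered saline pH 7.4. Cells held at −80 mV and ramped −80 to +20 mV over 3 s, before and during 10 μM drug. Ramp current at 0 mV taken as drug/control ratio; mean ± SEM of ≥3 cells, ≥2 transfections.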

[9] = biological target: Potassium voltage-gated channel subfamily KQT member 5 (Homo sapiens, UniProt Q9NR82); assay: Activation of human Kv7.5 expressed in CHO cells assessed as delta V at 10 uM by whole cell patch clamp electrophysiology assay; format: cell-based
Potassium voltage-gated channel subfamily KQT member 5, sequence (Q9NR82 whole entry): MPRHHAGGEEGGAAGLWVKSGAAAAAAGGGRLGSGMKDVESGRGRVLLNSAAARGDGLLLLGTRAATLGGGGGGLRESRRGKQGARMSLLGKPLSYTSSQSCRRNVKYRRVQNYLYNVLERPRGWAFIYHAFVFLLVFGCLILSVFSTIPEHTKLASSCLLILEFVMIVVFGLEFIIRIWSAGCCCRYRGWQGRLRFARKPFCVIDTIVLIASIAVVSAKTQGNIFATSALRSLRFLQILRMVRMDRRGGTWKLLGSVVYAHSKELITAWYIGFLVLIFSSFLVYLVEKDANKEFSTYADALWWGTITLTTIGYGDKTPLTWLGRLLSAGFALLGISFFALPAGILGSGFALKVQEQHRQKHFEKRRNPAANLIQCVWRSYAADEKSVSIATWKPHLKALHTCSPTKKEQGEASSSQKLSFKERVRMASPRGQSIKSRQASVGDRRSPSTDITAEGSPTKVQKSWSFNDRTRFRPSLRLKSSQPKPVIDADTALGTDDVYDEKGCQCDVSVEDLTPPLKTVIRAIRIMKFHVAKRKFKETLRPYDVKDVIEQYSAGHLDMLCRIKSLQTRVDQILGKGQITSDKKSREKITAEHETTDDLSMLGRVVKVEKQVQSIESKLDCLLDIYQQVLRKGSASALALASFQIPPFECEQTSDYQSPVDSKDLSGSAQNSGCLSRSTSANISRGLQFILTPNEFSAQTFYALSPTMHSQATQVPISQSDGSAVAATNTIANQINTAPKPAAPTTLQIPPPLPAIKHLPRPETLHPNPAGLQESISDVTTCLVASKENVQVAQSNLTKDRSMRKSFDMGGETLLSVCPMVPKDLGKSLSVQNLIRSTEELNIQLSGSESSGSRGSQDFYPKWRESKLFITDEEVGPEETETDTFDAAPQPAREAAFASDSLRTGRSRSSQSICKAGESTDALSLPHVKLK

Row | Compound | Activity [1] | metabolised at 1 h, 1000 µM [2] | Activity [3] | Drug degradation [4] | Drug degradation [5] | Activity [6] | Drug degradation [7] | Activity [8] | Activity [9] | Ratio [8]
1 | CC(C)(C)CC(=O)Nc1ccc2c(ccn2Cc2ccc(C(F)(F)F)cc2)c1 | Active | 17.3% | -30 mV | 8.45% | 6.62% | -21.4 mV | 0.96% | Active | -19.7 mV | –
2 | CCOC(=O)Nc1ccc(NCc2ccc(F)cc2)cc1N [EZOGABINE] | Not Active | 3.11% | -25.4 mV | 43.5 to 47.3% | 25.2% | -39.9 mV | 9.65% | – | -21.95 mV | 2
3 | CCCCCCC(=O)Nc1ccc2c(ccn2Cc2ccc(C(F)(F)F)cc2)c1 | Active | 48.7% | -29.5 mV | 9.15% | 5.82% | -26.2 mV | 1.36% | Active | -25.6 mV | –
